Assay results taken from ChEMBL document CHEMBL2417474, “Synthesis, antiproliferative and anti-inflammatory activities of some novel 6-aryl-2-(p-(methanesulfonyl)phenyl)-4,5-dihydropyridazi-3(2H)-ones” (Eur J Med Chem, 2013).

How the values were obtained:
Type in all cases: functional
M14 = experiment: Growth inhibition of human M14 cells after 48 hrs by sulforhodamine B assay; details: M14, 48 h
In short: (§1)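 NCI 60-cell-line panel grown in RPMI-type medium with 5% fetal calf serum and 2 mM L-glutamine. Cells preincubated 24 h, then exposed continuously for 48 h to compound in DMSO at 10^-4 to 10^-8 M (five 10-fold levels). Growth read by SRB protein stain. GI50 is the concentration giving a 50% reduction in net protein increase relative to control cells.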

T47D = experiment: Growth inhibition of human T47D cells assessed as cell growth at 10 uM after 48 hrs by sulforhodamine B assay; details: read-out: Activity
In short: (§2)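 Single-dose NCI screen. Tumor lines were cultured in medium with 5% fetal calf serum and 2 mM L-glutamine, preincubated 24 h, then given compound in DMSO. After 48 h continuous exposure, cell growth was estimated by sulforhodamine B protein assay.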

[1] = Growth inhibition of human NCI-ADR-RES cells assessed as cell growth at 10 uM after 48 hrs by sulforhodamine B assay; details: read-out: Activity
SK-MEL-2 [2] = experiment: Growth inhibition of human SK-MEL-2 cells assessed as cell growth at 10 uM after 48 hrs by sulforhodamine B assay; details: SK-MEL-2, 48 h, read-out: Activity
HL-60(TB) = experiment: Growth inhibition of human HL-60(TB) cells after 48 hrs by sulforhodamine B assay; details: HL-60, 48 h
In short: (§3)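 Part of the NCI 60-cell-line panel. Cells were grown in 1640 medium with 5% fetal calf serum and 2 mM L-glutamine, then preincubated 24 h before compound was added. Compounds in DMSO were tested at five concentrations (100, 10, 1, 0.1, 0.01 µM) with 48 h continuous exposure. Read-out was SRB protein staining; GI50 is the concentration halving the net protein increase versus control.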

Malme-3M = experiment: Growth inhibition of human MALME-3M cells after 48 hrs by sulforhodamine B assay; in short: as §1
ACHN = experiment: Growth inhibition of human ACHN cells assessed as cell growth at 10 uM after 48 hrs by sulforhodamine B assay; details: read-out: Activity
[3] = Growth inhibition of human HCC2998 cells after 48 hrs by sulforhodamine B assay; details: HCC 2998, 48 h; in short: as §1
K562 = experiment: Growth inhibition of human K562 cells assessed as cell growth at 10 uM after 48 hrs by sulforhodamine B assay; details: K562, 48 h, read-out: Activity
SF-539 [4] = experiment: Growth inhibition of human SF539 cells after 48 hrs by sulforhodamine B assay; details: SF-539, 48 h
In short: (§4)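 NCI 60-cell-line panel. Cells were grown in medium with 5% fetal calf serum and 2 mM L-glutamine, then preincubated 24 h in plates. Compounds were added from DMSO at five 10-fold concentrations from 100 to 0.01 µM and left on cells continuously for 48 h. Cell growth was read by sulforhodamine B protein stain. GI50 is the concentration that halves net protein increase relative to control cells.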

SK-MEL-2 [5] = experiment: Growth inhibition of human SK-MEL-2 cells after 48 hrs by sulforhodamine B assay; details: SK-MEL-2, 48 h; in short: as §4
HT-29 [6] = experiment: Growth inhibition of human HT-29 cells after 48 hrs by sulforhodamine B assay; details: HT-29, 48 h; in short: as §1
SN12C = experiment: Growth inhibition of human SN12C cells after 48 hrs by sulforhodamine B assay; in short: as §3
SF-539 [7] = experiment: Growth inhibition of human SF539 cells assessed as cell growth at 10 uM after 48 hrs by sulforhodamine B assay; details: SF-539, 48 h, read-out: Activity
BT-549 = experiment: Growth inhibition of human BT549 cells after 48 hrs by sulforhodamine B assay; details: BT-549, 48 h; in short: as §1
UO-31 = experiment: Growth inhibition of human UO31 cells assessed as cell growth at 10 uM after 48 hrs by sulforhodamine B assay; details: UO-31, 48 h, read-out: Activity; in short: as §2
TK-10 [8] = experiment: Growth inhibition of human TK10 cells assessed as cell growth at 10 uM after 48 hrs by sulforhodamine B assay; details: TK-10, 48 h, read-out: Activity; in short: as §2
MDA-MB-468 = experiment: Growth inhibition of human MDA-MB-468 cells after 48 hrs by sulforhodamine B assay; details: MDA-MB-468, 48 h; in short: as §4
MDA-MB-435 = experiment: Growth inhibition of human MDA-MB-435 cells assessed as cell growth at 10 uM after 48 hrs by sulforhodamine B assay; details: MDA-MB-435, 48 h, read-out: Activity
[9] = Growth inhibition of human HCC2998 cells assessed as cell growth at 10 uM after 48 hrs by sulforhodamine B assay; details: HCC 2998, 48 h, read-out: Activity
SNB-75 [10] = experiment: Growth inhibition of human SNB75 cells assessed as cell growth at 10 uM after 48 hrs by sulforhodamine B assay; details: SNB-75, 48 h, read-out: Activity
SK-OV-3 = experiment: Growth inhibition of human SKOV3 cells after 48 hrs by sulforhodamine B assay; details: SK-OV-3, 48 h; in short: as §4
SNB-75 [11] = experiment: Growth inhibition of human SNB75 cells after 48 hrs by sulforhodamine B assay; details: SNB-75, 48 h; in short: as §4
SF-295 = experiment: Growth inhibition of human SF295 cells after 48 hrs by sulforhodamine B assay; details: SF-295, 48 h; in short: as §4
TK-10 [12] = experiment: Growth inhibition of human TK10 cells after 48 hrs by sulforhodamine B assay; details: TK-10, 48 h
In short: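 NCI 60-line panel. Cells were grown in medium with 5% fetal calf serum and 2 mM L-glutamine and preincubated 24 h in plates. Compound in DMSO was added at 10^-4 to 10^-8 M (five 10-fold levels), with continuous exposure for 48 h. Growth was read by SRB protein staining. GI50 is the concentration giving 50% reduction in net protein increase versus control cells.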

DU-145 = experiment: Growth inhibition of human DU145 cells assessed as cell growth at 10 uM after 48 hrs by sulforhodamine B assay; details: DU-145, 48 h, read-out: Activity
HT-29 [13] = experiment: Growth inhibition of human HT-29 cells assessed as cell growth at 10 uM after 48 hrs by sulforhodamine B assay; details: HT-29, 48 h, read-out: Activity
IGROV-1 = experiment: Growth inhibition of human IGROV1 cells assessed as cell growth at 10 uM after 48 hrs by sulforhodamine B assay; details: IGROV-1, 48 h, read-out: Activity
[14] = read-out: LC50 (the source's name)

With `Cc1cc(O)ccc1C1=NN(c2ccc(S(C)(=O)=O)cc2)C(=O)CC1` the GI50 (M14) was 3.85 µM, the TGI (M14) was over 100 µM and the CC50 (M14; [14]) was over 100 µM. It also gave a growth at 10 µM (T47D) of 84.8%, a growth at 10 µM [1] of 40.6% and a growth at 10 µM (SK-MEL-2 [2]) of 68.7%. For the same compound, the GI50 (HL-60(TB)) was 3.52 µM, the TGI (HL-60(TB)) was 48.4 µM and the CC50 (HL-60(TB); [14]) was over 100 µM. For the same compound, the GI50 (Malme-3M) was 5.37 µM, the TGI (Malme-3M) was over 100 µM and the CC50 (Malme-3M; [14]) was over 100 µM. It also gave a growth at 10 µM (ACHN) of 79.7%, a GI50 [3] of 46.7 µM and a TGI [3] of over 100 µM. The CC50 [3, 14] was over 100 µM, the growth at 10 µM (K562) was 20.6% and the GI50 (SF-539 [4]) was 13.2 µM. For the same compound, the TGI (SF-539 [4]) was over 100 µM, the CC50 (SF-539 [4]; [14]) was over 100 µM and the GI50 (SK-MEL-2 [5]) was 3.48 µM. The LC50 (SK-MEL-2 [5]) was over 100 µM, the TGI (SK-MEL-2 [5]) was 32.8 µM and the GI50 (HT-29 [6]) was 3.7 µM. For the same compound, the LC50 (50% lethal concentration) (HT-29 [6]) was over 100 µM, the TGI (HT-29 [6]) was 32.3 µM and the GI50 (SN12C) was 7.18 µM. It also gave an LC50 (SN12C) of over 100 µM, a TGI (SN12C) of over 100 µM and a growth at 10 µM (SF-539 [7]) of 73.8%. For the same compound, the GI50 (BT-549) was 4.97 µM, the TGI (BT-549) was over 100 µM and the CC50 (BT-549; [14]) was over 100 µM. The growth at 10 µM (UO-31) was 48.8%, the growth at 10 µM (TK-10 [8]) was 105% and the GI50 (MDA-MB-468) was 11 µM. For the same compound, the LC50 (concentration killing 50% of cells) (MDA-MB-468) was over 100 µM, the TGI (MDA-MB-468) was 44.3 µM and the growth at 10 µM (MDA-MB-435) was -8.25%. For the same compound, the growth at 10 µM [9] was 78.6%, the growth at 10 µM (SNB-75 [10]) was 75.2% and the GI50 (SK-OV-3) was 9.77 µM. For the same compound, the LC50 (SK-OV-3) was over 100 µM, the TGI (SK-OV-3) was over 100 µM and the GI50 (SNB-75 [11]) was 5.53 µM. It also gave a TGI (SNB-75 [11]) of over 75.2 µM, a CC50 (SNB-75 [11]; [14]) of over 100 µM and a GI50 (SF-295) of 2.87 µM. It also gave an LC50 (concentration killing 50% of cells present at start) (SF-295) of over 100 µM, a TGI (SF-295) of 12.4 µM and a GI50 (TK-10 [12]) of 80.5 µM. It also gave a TGI (TK-10 [12]) of over 100 µM, a CC50 (TK-10 [12]; [14]) of over 100 µM and a growth at 10 µM (DU-145) of 92.2%. The growth at 10 µM (HT-29 [13]) was 38.9% and the growth at 10 µM (IGROV-1) was 43.5%.
